Assay [1] addresses Delta-type opioid receptor (Homo sapiens) (UniProt P41143). As to conditions: 0.8 umol/kg.
Assay [2] has as its target T1, Opioid receptors; mu & delta (Homo sapiens) (UniProt P41143+P35372). Kind of assay: Selectivity as the ratio of IC50 value against delta receptor to that of mu receptor. The class given is protein assay.
Assay [3] concerns the target Kappa-type opioid receptor (Cavia porcellus) (UniProt P41144). The assay is described as follows: IC50 ratio was measured on ethylketazocine (Opioid receptor kappa 1) in the guinea pig ileal longitudinal muscle(GPI) preparation.
For assay [4], the target named is T1, Opioid receptors; mu & delta (Homo sapiens). Kind of assay: Selectivity as the ratio of Ki value towards mu receptor to that of delta 1 receptor. The assay is classed as protein assay.
For a further assay, the target named is Mu-type opioid receptor (Cavia porcellus, UniProt P97266). Kind of assay: The opioid receptor affinity(Ki) was evaluated by competition with [3H]DAMGO (mu) on guinea pig brain membranes. Further details: species or system Membrane.
Assay [5] addresses Mu-type opioid receptor (Mus musculus) (UniProt P42866). The assay is described as follows: Antagonist activity against the mu opioid receptor using morphine as agonist at 20 pmol/kg (icv) was determined as ratio of ED50 of antagonist to the control (ED50 of control = 9.7 (8.6-10.9) umol/kg). The class given is functional.
The target of assay [6] is Delta-type opioid receptor (Mus musculus) (UniProt P32300). The assay is described as follows: IC50 ratio was measured on DADLE (delta) in the mouse vas deferens (MVD) preparation.
The subject of assay [7] is Mus musculus. The assay is described as follows: Intravenous dose required to produce an equivalnet antagonism of DPDPE-induced antinociception. The assay is classed as functional. An outline of the steps:
(§1)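 In the mouse tail-flick assay against DPDPE-induced antinociception, the antagonist was given icv or iv. […] The iv/icv value is the ratio of these two doses.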

Assay [8] concerns the target T2, Opioid receptors; delta & kappa (Homo sapiens) (UniProt P41145+P41143). The assay is described as follows: Selectivity as the ratio of Ki value towards kappa receptor to that of delta 1 receptor. The assay is classed as protein assay.
A short description of assay [9]: (§2) Antagonist activity against the delta1 opioid receptor using DPDPE as agonist at 20 pmol/kg (icv) was determined as ratio of ED50 of antagonist to the control (ED50 of control = 8.6 (6.5-11.1) nmol/kg). The class given is functional.
For assay [10], the target named is Mu-type opioid receptor (Cavia porcellus) (UniProt P97266). Kind of assay: IC50 ratio was measured on Morphine(mu) in the guinea pig ileal longitudinal muscle(GPI) preparation. The class given is tissue-based. As to conditions: Muscle tissue.
Assay [11] has as its system Mus musculus. The assay is described as follows: Intracerebroventricular dose required to produce an equivalnet antagonism of DPDPE-induced antinociception. The assay is classed as functional. The method, boiled down:
as §1

Assay [12] deals with Kappa-type opioid receptor (Cavia porcellus, UniProt P41144). The assay is described as follows: The opioid receptor affinity(Ki) was evaluated by competition with 9 (Opioid receptor kappa 1) on guinea pig brain membranes. On the set-up: species or system Membrane.
In assay [13] the target is T2, Opioid receptors; delta & kappa (Homo sapiens). Kind of assay: Selectivity as the ratio of IC50 value against delta receptor to that of kappa receptor. The class given is protein assay.
Assay [14] deals with Delta-type opioid receptor (Mus musculus) (UniProt P32300). Kind of assay: The antagonist potencies mediated through […] were expressed as Ke values calculated on DADLE(delta) in the mouse vas deferens(MVD) preparation. The class given is functional. The method, boiled down:
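In electrically stimulated mouse vas deferens with DADLE as agonist, antagonist was preincubated 15 min at 100 nM unless otherwise specified. Ke = [antagonist]/(IC50 ratio − 1) from the Schild relationship, averaged over at least three IC50 ratio determinations.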

Assay [15] is described as follows: Ratio of iv dose to that of icv. The class given is functional. An outline of the steps:
as §1

Assay [16] concerns the target Kappa-type opioid receptor (Mus musculus) (UniProt P33534). The assay is described as follows: Antagonist activity against the kappa opioid receptor using U-50,488H as agonist at 20 pmol/kg (icv) was determined as ratio of ED50 of antagonist to the control (ED50 of control = 27.3 (8.5-52.8) umol/kg). The class given is functional.
Assay [17] deals with Delta-type opioid receptor (Mus musculus) (UniProt P32300). Described as §2. The assay is classed as functional.

Broadly, the Ki is the dissociation constant of the complex between target and ligand, obtained from inhibition or displacement. High values mean weaker binding, low ones tighter binding.

`O=C(O)C[C@@H](NC(=O)c1cccc2c3c([nH]c12)[C@@H]1Oc2c(O)ccc4c2C12CCN(CC1CC1)C(C4)[C@]2(O)C3)C(=O)O` (some centres not stated): the ED50 ratio was determined as 2.3 in assay [1], 1 in [5] and 2.6 in assay [9]. Besides, the Selectivity worked out at 67 in assay [2], 2570 in assay [4], 6250 in [8] and 30 in assay [13]. The figures for the IC50 ratio in [3], in assay [6] and in assay [10] were 2.1, 89 and 1.3, respectively. For the same molecule, the Ki was 368 nM at Mu-type opioid receptor and 893 nM in assay [12]. For the same molecule, the results for the Dose with Mus musculus [7] and with Mus musculus [11] were 0.62 µM/kg and 12.5 pM/kg, respectively. Moreover, the Ke in assay [14] is 1.1 nM.

Consider `NCCC[C@@H](NC(=O)c1cccc2c3c([nH]c12)[C@@H]1Oc2c(O)ccc4c2C12CCN(CC1CC1)C(C4)[C@]2(O)C3)C(=O)O` (some centres not stated), for which the Selectivity in [2] turned out to be 20; in assay [4] it was 756; in assay [8], 320; in assay [13] it was 63. Further, the IC50 ratio in assay [3] was found to be 0.9; in [6] it was 58; in assay [10] it was 3. Besides, the Ki turned out to be 136 nM on Mu-type opioid receptor and 57 nM in [12]. Moreover, the Ke in [14] is 1.8 nM.

As for `Oc1ccc2c3c1O[C@H]1c4[nH]c5ccccc5c4C[C@@]4(O)[C@@H](C2)N(CC2CC2)CC[C@]314` [NALTRINDOLE], the Dose with Mus musculus [7] was determined as 2.19 µM/kg; in the assay with Mus musculus [11], 300 pM/kg. Also, the Ke in assay [14] was 0.2 nM.

Take `O=C(O)CNC(=O)c1cccc2c3c([nH]c12)[C@@H]1Oc2c(O)ccc4c2C12CCN(CC1CC1)C(C4)[C@]2(O)C3` (some centres not stated): the Selectivity in [2] came out at 21; in assay [4], 38200; in assay [8] it was 30000; in assay [13], 30. Besides, the values for the IC50 ratio in assay [3], in assay [6] and in [10] were 1.1, 32 and 1.5, respectively. For the same molecule, the affinity at Mu-type opioid receptor, expressed as Ki, was 206 nM. Besides, the ED50 ratio in [5] turned out to be 0.9; in assay [16] it was 0.8; in assay [17], 5.3. The Dose in the assay with Mus musculus [7] was found to be 0.53 µM/kg; in the assay on Mus musculus [11] it was 4.7 pM/kg. Further, the Ratio in assay [15] is 112766. The Ke in assay [14] was 3.2 nM.

For `NCCCC[C@@H](NC(=O)c1cccc2c3c([nH]c12)[C@@H]1Oc2c(O)ccc4c2C12CCN(CC1CC1)C(C4)[C@]2(O)C3)C(=O)O` (some centres not stated), the Selectivity in assay [2] is 20; in assay [4], 719; in [8], 134; in assay [13], 20. Moreover, the results for the IC50 ratio in assay [3], in assay [6] and in [10] were 1.1, 20 and 1, respectively. Further, the Ki came out at 219 nM at Mu-type opioid receptor and 41 nM in [12]. For the same molecule, in [14], the Ke is 5.2 nM.

`N=C(N)NCCC[C@@H](NC(=O)c1cccc2c3c([nH]c12)[C@@H]1Oc2c(O)ccc4c2C12CCN(CC1CC1)C(C4)[C@]2(O)C3)C(=O)O` (some centres not stated): the Selectivity in assay [2] was determined as 24; in assay [4], 2100; in [8] it was 1180; in assay [13], 27. The IC50 ratio is 1.2 in assay [3], 31 in [6] and 1.3 in assay [10]. The Ki at Mu-type opioid receptor was determined as 333 nM; in assay [12], 188 nM. For the same molecule, the Ke in assay [14] was 3.3 nM.

With `O=C(O)c1cccc2c3c([nH]c12)[C@@H]1Oc2c(O)ccc4c2C12CCN(CC1CC1)C(C4)[C@]2(O)C3` (some centres not stated), the Selectivity in [2] came out at 122; in assay [4], 1850; in [8] it was 3250; in assay [13] it was 231. In addition, the IC50 ratio in assay [3] came to 1; in [6], 25; in [10], 2. At Mu-type opioid receptor, this molecule registered a Ki of 24 nM. Besides, in assay [14], the Ke is 0.4 nM.

Source of the values: ChEMBL document CHEMBL1128224 (J Med Chem, 1995).
